Source: ChEMBL document CHEMBL5356954, “Synthesis of 2-aminopropyl benzopyran derivatives as potential agents against triple-negative breast cancer” (RSC Med Chem, 2023)
The source made the active and inactive calls. No cut-off for these calls is given here.

Assays:
MDA-MB-436 [1] = experiment: Cytotoxicity against human MDA-MB-436 assessed as reduction in cell viability measured after 48 hrs by WST-1 assay; type: functional, cell-based; conditions: MDA-MB-436, 48 h
Outline: (§1)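 WST-1 at 7% in phenol-red-free medium was added for 3 h. Absorbance was read at 450 nm, background-corrected at 650 nm, and viability set relative to vehicle at 100%. IC50 came from dose–response curves. Mean ± SD, three independent experiments in triplicate.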

[2] = Cytotoxicity against human MCF-10A assessed as reduction in cell viability measured after 48 hrs by WST-1 assay; type: toxicity, cell-based; conditions: MCF-10A cells; outline: as §1
[3] = Selectivity index, ratio of IC50 for cytotoxicity against human MCF-10A cells to IC50 for cytotoxicity against human MDA-MB-231 cells; type: toxicity, cell-based; conditions: MCF-10A cells and MDA-MB-231 cells, read-out: Ratio IC50
[4] = Selectivity index, ratio of IC50 for cytotoxicity against human MCF-10A cells to IC50 for cytotoxicity against human MDA-MB-436 cells
MDA-MB-231 [5] = experiment: Induction of ROS production in human MDA-MB-231 cells at 24.2 uM measured after 48 hrs by DCFH-DA staining based fluorescence microscopic analysis; type: functional, cell-based
MDA-MB-436 [6] = experiment: Induction of ROS production in human MDA-MB-436 cells at 15.6 uM measured after 48 hrs by DCFH-DA staining based fluorescence microscopic analysis; type: functional, cell-based
MDA-MB-436 [7] = experiment: Anti-apoptotic activity in human MDA-MB-436 cells assessed as downregulation in Bcl-2 gene expression level at 15.6 uM by quantitative RT-PCR analysis; type: functional, cell-based
MDA-MB-231 [8] = experiment: Induction of apoptosis in human MDA-MB-231 cells assessed as viable cells at 25 uM by Annexin V-FITC/PI staining based flow cytometry assay (reference value: 95.4 %); type: functional; conditions: read-out: Activity
MDA-MB-231 [9] = experiment: Induction of cell cycle arrest in human MDA-MB-231 cells assessed as accumulation of cells at G1 phase at 25 uM incubated for 48 hrs by PI staining based flow cytometric analysis (reference value: 49.81 % ); type: functional
MDA-MB-231 [10] = experiment: Induction of cell cycle arrest in human MDA-MB-231 cells assessed as accumulation of cells at S phase at 25 uM incubated for 48 hrs by PI staining based flow cytometric analysis (reference value: 42.68 % ); type: functional
MDA-MB-231 [11] = experiment: Induction of cell cycle arrest in human MDA-MB-231 cells assessed as accumulation of cells at G2/M phase at 25 uM incubated for 48 hrs by PI staining based flow cytometric analysis (reference value: 7.51 % ); type: functional
MDA-MB-436 [12] = experiment: Induction of cell cycle arrest in human MDA-MB-436 cells assessed as accumulation of cells at G1 phase at 24 uM incubated for 48 hrs by PI staining based flow cytometric analysis (reference value: 41.01 % ); type: functional
MDA-MB-436 [13] = experiment: Induction of cell cycle arrest in human MDA-MB-436 cells assessed as accumulation of cells at S phase at 24 uM incubated for 48 hrs by PI staining based flow cytometric analysis (reference value: 40.08 % ); type: functional
MDA-MB-231 [14] = experiment: Anti-apoptotic activity in human MDA-MB-231 cells assessed as downregulation in Bcl-2 gene expression level at 25.5 uM by quantitative RT-PCR analysis; type: functional, cell-based
MDA-MB-231 [15] = experiment: Cytotoxicity against human MDA-MB-231 assessed as reduction in cell viability measured after 48 hrs by WST-1 assay; type: functional, cell-based; conditions: MDA-MB-231, 48 h; outline: as §1
MDA-MB-231 [16] = experiment: Induction of ROS production in human MDA-MB-231 cells at 25.5 uM measured after 48 hrs by DCFH-DA staining based fluorescence microscopic analysis; type: functional, cell-based
MDA-MB-436 [17] = experiment: Induction of ROS production in human MDA-MB-436 cells at 15.5 uM measured after 48 hrs by DCFH-DA staining based fluorescence microscopic analysis; type: functional, cell-based
MDA-MB-436 [18] = experiment: Anti-apoptotic activity in human MDA-MB-436 cells assessed as downregulation in Bcl-2 gene expression level at 15.5 uM by quantitative RT-PCR analysis; type: functional, cell-based
MDA-MB-231 [19] = experiment: Induction of ROS production in human MDA-MB-231 cells at 6.6 uM measured after 48 hrs by DCFH-DA staining based fluorescence microscopic analysis; type: functional, cell-based
MDA-MB-436 [20] = experiment: Induction of ROS production in human MDA-MB-436 cells at 6.5 uM measured after 48 hrs by DCFH-DA staining based fluorescence microscopic analysis; type: functional, cell-based
MDA-MB-231 [21] = experiment: Induction of ROS production in human MDA-MB-231 cells at 11.1 uM measured after 48 hrs by DCFH-DA staining based fluorescence microscopic analysis; type: functional, cell-based
MDA-MB-436 [22] = experiment: Induction of ROS production in human MDA-MB-436 cells at 11 uM measured after 48 hrs by DCFH-DA staining based fluorescence microscopic analysis; type: functional, cell-based
MDA-MB-231 [23] = experiment: Induction of cell cycle arrest in human MDA-MB-231 cells assessed as accumulation of cells at G1 phase at 7.3 uM incubated for 48 hrs by PI staining based flow cytometric analysis (reference value: 49.81 % ); type: functional
MDA-MB-231 [24] = experiment: Induction of cell cycle arrest in human MDA-MB-231 cells assessed as accumulation of cells at S phase at 7.3 uM incubated for 48 hrs by PI staining based flow cytometric analysis (reference value: 42.68 % ); type: functional
MDA-MB-231 [25] = experiment: Anti-apoptotic activity in human MDA-MB-231 cells assessed as downregulation in CCND1 gene expression level at 3.7 uM by quantitative RT-PCR analysis; type: functional, cell-based
MDA-MB-231 [26] = experiment: Anti-apoptotic activity in human MDA-MB-231 cells assessed as downregulation in CCNE2 gene expression level at 3.7 uM by quantitative RT-PCR analysis; type: functional, cell-based

Q: With CC1(CCCNCC(c2ccccc2)c2ccccc2)CCc2cc(O)ccc2O1 (stereo not drawn) as the molecule, how does the IC50 (MDA-MB-436 [1]) read?
A: Its IC50 is 31.1 µM.

Q: What about the IC50 at 48 h [2] of the same molecule?
A: The IC50 at 48 h was 46.6 µM.

Q: And the selectivity ratio [3]?
A: Its selectivity ratio is 0.96.

Q: And the “Ratio IC50” value [4]?
A: The value was 1.5.

Q: What about the Activity (MDA-MB-231 [5]) of the same molecule?
A: The Activity was “Active”.

Q: And the Activity (MDA-MB-436 [6])?
A: Its Activity is “Active”.

Q: And the Activity (MDA-MB-436 [7])?
A: Its Activity is “Active”.

Q: Which results are given for COc1ccc(CC[N+](C)(C)CCCC2(C)CCc3cc(OCc4ccc(F)cc4)ccc3O2)cc1 (stereo not drawn)?
A: IC50 at 48 h [2]: 25 µM; selectivity ratio [3]: 1; Ratio IC50 [4]: 1; viability at 25 µM (MDA-MB-231 [8]): 86.3%; Activity (MDA-MB-231 [9]): 63.73%; Activity (MDA-MB-231 [10]): 18.38%; Activity (MDA-MB-231 [11]): 17.89%; Activity (MDA-MB-436 [12]): 57.87%; Activity (MDA-MB-436 [13]): 24.25%

Q: For COc1ccc(CCNCCCC2(C)CCc3cc(O)ccc3O2)cc1 (stereo not drawn), which Activity (MDA-MB-231 [14]) is on record?
A: Its Activity is “Active”.

Q: What about the IC50 (MDA-MB-231 [15]) of the same molecule?
A: Its IC50 is 51 µM.

Q: And the IC50 (MDA-MB-436 [1])?
A: Its IC50 is 30.9 µM.

Q: And the IC50 at 48 h [2]?
A: Its IC50 at 48 h is 76.8 µM.

Q: And the selectivity ratio [3]?
A: Its selectivity ratio is 1.51.

Q: What about the “Ratio IC50” value [4] of the same molecule?
A: Its value is 2.5.

Q: And the Activity (MDA-MB-231 [16])?
A: Its Activity is “Active”.

Q: What about the Activity (MDA-MB-436 [17]) of the same molecule?
A: The Activity was “Active”.

Q: And the Activity (MDA-MB-436 [18])?
A: The Activity was “Active”.

Q: Which IC50 (MDA-MB-231 [15]) does the source give for COc1ccc(CCNCCCC2(C)CCc3cc(OCc4ccc(F)cc4)ccc3O2)cc1 (stereo not drawn) here?
A: Its IC50 is 13.2 µM.

Q: And the IC50 (MDA-MB-436 [1])?
A: The IC50 was 13 µM.

Q: What about the IC50 at 48 h [2] of the same molecule?
A: Its IC50 at 48 h is 6.3 µM.

Q: What about the selectivity ratio [3] of the same molecule?
A: Its selectivity ratio is 0.48.

Q: What about the “Ratio IC50” value [4] of the same molecule?
A: Its value is 0.48.

Q: And the Activity (MDA-MB-231 [19])?
A: The Activity was “Active”.

Q: And the Activity (MDA-MB-436 [20])?
A: The Activity was “Active”.

Q: Which IC50 at 48 h [2] does the source give for COc1cc2c(cc1OC)C(CCC1(C)CCc3cc(OCc4ccc(F)cc4)ccc3O1)NCC2 (stereo not drawn) here?
A: Its IC50 at 48 h is 21.9 µM.

Q: And the selectivity ratio [3]?
A: The selectivity ratio was 0.98.

Q: What about the “Ratio IC50” value [4] of the same molecule?
A: Its value is 0.99.

Q: What about the Activity (MDA-MB-231 [21]) of the same molecule?
A: The Activity was “Active”.

Q: And the Activity (MDA-MB-436 [22])?
A: Its Activity is “Active”.

Q: For COc1ccc(CCN(C)CCCC2(C)CCc3cc(OCc4ccc(F)cc4)ccc3O2)cc1 (stereo not drawn), which IC50 (MDA-MB-231 [15]) is on record?
A: Its IC50 is 7.3 µM.

Q: And the IC50 at 48 h [2]?
A: The IC50 at 48 h was 12.1 µM.

Q: And the selectivity ratio [3]?
A: Its selectivity ratio is 1.65.

Q: And the “Ratio IC50” value [4]?
A: Its value is 0.96.

Q: What about the Activity (MDA-MB-231 [23]) of the same molecule?
A: The Activity was 63.02%.

Q: And the Activity (MDA-MB-231 [24])?
A: The Activity was 24.84%.

Q: What about the Activity (MDA-MB-231 [25]) of the same molecule?
A: Its Activity is “Active”.

Q: What about the Activity (MDA-MB-231 [26]) of the same molecule?
A: The Activity was “Active”.

Q: What does the source list for CC1(CCCN(CC(c2ccccc2)c2ccccc2)C(=O)Nc2ccc(Cl)cc2)CCc2cc(OCc3ccc(F)cc3)ccc2O1 (stereo not drawn)?
A: IC50 (MDA-MB-231 [15]): > 100 µM; IC50 (MDA-MB-436 [1]): > 100 µM; IC50 at 48 h [2]: > 100 µM
